Assay results: article PMC10441566 (Acta biomaterialia, 2022)

Columns and labels:
[1] = Microscale thermophoresis; type: binding; details: MST; for Hill coefficient / cooperativity factor (n) of binding with CS: Hill fit, n > 1 positive, n < 1 negative cooperativity
In short: (§1)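 Peptide labeled with 5-FAM at the N-terminus was spun at 14,000 g for 10 min, then used at 200 nM. MST was run at 50% excitation and 40% MST power, room temperature, with 20 s traces. A Hill fit of ΔF_Norm gave Kd and n. n=3 independent runs, mean ± SD.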

[2] = Microscale thermophoresis; type: binding; details: MST, HA titrated up to 2 μM (physiological SF concentration)
γ-Globulin = assay: Microscale thermophoresis; type: binding, bovine; details: MST; for Hill coefficient / cooperativity factor (n) of binding with γ-Globulin: Hill fit
In short: as §1

[3] = type: in vivo; details: quadriceps and patellar tendon, fat pad; rat, 24 h after IA injection, Cy5 label
In short: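 Healthy male Wistar rats (8–10 weeks, 350–400 g) received 50 μl of 300 μM Cy5-labeled test peptide intra-articularly through the patellar tendon, with saline controls. Legs were flexed to spread the dose, and rats were killed at 24 h. Harvested knee tissues were imaged by confocal microscopy at 10X, with Z-stacks reconstructed to X-Z sections for penetration depth. N=6 joints per treatment.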

[4] = Equilibrium intra-cartilage uptake of CPCs in bovine cartilage explants; details: 30 μM CPC, 24 h, 37°C; for Intra-cartilage uptake in presence of HA (comparison between CPCs): 3 mg/ml HA; for Intra-cartilage uptake in presence of BSA (comparison between CPCs) / Intra-cartilage equilibrium uptake ratio (RU): 12 mg/ml BSA; for Intra-cartilage equilibrium uptake ratio (RU): Healthy (simulated) SF: 3 mg/ml HA, 0.1 mg/ml DLPC in PBS pH 7.4, bath fluorescence, mean, n >= 6; for Reduction of intra-cartilage uptake in Healthy SF relative to PBS: Healthy SF vs PBS
[5] = solute concentration inside cartilage relative to surrounding bath; cited from earlier work
[6] = over 7-days desorption period; cited from earlier work

Binding with CS-GAG compared with CPC +N [1] | Substance | Hill coefficient / cooperativity factor (n) of binding with CS [1] | Binding with HA as ligand [2] | Hill coefficient / cooperativity factor (n) of binding with γ-Globulin (γ-Globulin) | Confocal fluorescence signal in less GAG-rich tissues [3] | Intra-cartilage uptake in presence of phospholipids (DLPC), comparison ([4]; 0.1 mg/ml DLPC) | Intra-cartilage uptake in presence of HA (comparison between CPCs) [4] | Intra-cartilage uptake in presence of BSA (comparison between CPCs) [4] | Intra-cartilage uptake relative to CPC +14A (fold higher) ([4]; 12 mg/ml γ-Globulin) [x] | Intra-cartilage equilibrium uptake ratio (RU) ([4]; 12 mg/ml γ-Globulin) | Reduction of intra-cartilage uptake in Healthy SF relative to PBS [4] [x] | Intra-cartilage uptake relative to CPC +14A (fold higher) ([4]; Healthy SF) [x] | Intra-cartilage uptake relative to CPC +14A (fold higher) ([4]; OA SF) [x] | Kd with γ-Globulin, fold lower than that of CPC +14N (γ-Globulin) [x] | Intra-cartilage uptake [5] | Retained within cartilage [6] [%]
– | RRRR(NNRRR)3 R [CPC +14N] | 1.6 | completely unbound | 0.67 | weak fluorescence signal | higher uptake than CPC +14A | no significant difference | no significant difference | 2.8 | 120 | 2.7 | 1.5 | 2 | – | – | –
stronger binding | (AK)7AFAFAF [CPC +F] | 1.6 | – | – | – | – | – | – | – | – | – | – | – | – | – | –
– | RRRR(AARRR)3 R [CPC +14A] | – | completely unbound | 0.67 | weak fluorescence signal | – | no significant difference | no significant difference | – | 80 | 4.5 | – | – | 1.8 | 350 | > 95
– | (AK)7ANANAN [CPC +N] | 0.8 | – | – | – | – | – | – | – | – | – | – | – | – | – | –
